Compound activity deposited in PubChem by Broad Institute.
C2C12 statin = suppression of simvastatin myotoxicity; C2C12 myotubes + simvastatin, ATP luminescence, 48 h; scaled: DMSO 0, geranylgeraniol control 100; rescue of ATP level, % at 7.49 µM; 0.78% of 330,000 active; AID 602340;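 active = mean ATP rescue above about 67%, or every replicate alone reaching that limit, limit read from the data, passing the limit was not always enough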;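 note: myotubes were challenged with 10 µM simvastatin during compound exposure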
Rtt109 HAT inh = inhibitors of Candida albicans Rtt109/Vps75 histone acetyltransferase; Q5AAJ8; purified Rtt109/Vps75, ThioGlo CoA-SH fluorescence, 4 h; inhibition, % at 34.9 µM; 0.16% of 330,000 active; AID 540336;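 active = inhibition of at least 50% in every replicate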
Target sequence (Q5AAJ8 whole entry, looked up): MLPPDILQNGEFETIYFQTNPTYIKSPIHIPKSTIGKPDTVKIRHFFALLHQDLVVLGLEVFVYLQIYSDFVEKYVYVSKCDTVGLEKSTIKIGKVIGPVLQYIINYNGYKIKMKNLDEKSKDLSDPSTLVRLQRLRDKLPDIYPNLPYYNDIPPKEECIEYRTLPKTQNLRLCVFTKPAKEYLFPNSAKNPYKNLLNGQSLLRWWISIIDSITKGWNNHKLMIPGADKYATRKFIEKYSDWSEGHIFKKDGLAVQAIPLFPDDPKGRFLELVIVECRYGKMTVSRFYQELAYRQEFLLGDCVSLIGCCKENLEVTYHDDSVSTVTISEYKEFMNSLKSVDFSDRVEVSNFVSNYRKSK
PGC1a acetyl inh = modulators of PGC1a acetylation | U2OS PGC1a acetylation, AlphaScreen anti-acetyl-lysine; with virally co-expressed GCN5 acetyltransferase | inhibition, % at 15.6 µM | 0.17% of 350,000 active;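 active = every replicate shows inhibition of at least 40%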;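 note: 0% = neutral control wells and 100% = positive control wells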
ERAP1 inh = inhibitors of human ERAP1 aminopeptidase. Q9NZ08. recombinant ERAP1, Leu-AMC fluorescence, 60 min. inhibition, % at 10.7 µM. 0.15% of 340,000 active. AID 652197;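 active = mean replicate inhibition of at least 30%, or all replicates individually reaching that 30% level; inactive = mean below 30% and not every replicate reaching it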;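 note: 0% = neutral control wells and 100% = L-leucinethiol positive control wells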
S100A4 MyoIIA = S100A4-myosin IIA interaction inhibition | P26447 | 0.14% of 360,000 active | AID 652163 | inhibition, % at 10.7 µM | S100A4/TAMRA-MyoIIA peptide fluorescence polarization;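 active = mean inhibition of at least 70% across replicates, with every replicate also reaching that level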
Target sequence (P26447 whole entry, looked up): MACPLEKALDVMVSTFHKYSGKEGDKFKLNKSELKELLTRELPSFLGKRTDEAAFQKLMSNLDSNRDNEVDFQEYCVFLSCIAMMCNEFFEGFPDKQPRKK
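Assay system: human S100A4 monomer with TAMRA-labelled myosin IIA peptide / Buffer or medium: Calcium-containing HEPES buffer, pH 7.2 / Reagent: TAMRA-labelled myosin IIA heavy-chain peptide probe, 5 nM / Compound: one dose per compound / Timing: polarization read 5 min after assay mix addition, stable 5–60 min / Benchmarks: neutral control DMSO, positive control TFP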
* = called active by the depositor. The list is not random: actives were taken first. Their share in the collection is about 0.98%.

For CO[C@H]1CC[C@@H]2CCN(C)C(=O)[C@@H](C)CN(C)C(=O)c3cccc(C#N)c3OC[C@H]1O2 the results were C2C12 statin -2, ERAP1 inh -1 and S100A4 MyoIIA -7.
For COc1ccc(Cc2nc(C(=O)Nc3ccc(OC)cc3)cs2)cc1 the results were C2C12 statin 122*, Rtt109 HAT inh -4 and PGC1a acetyl inh -8.
`COc1ccc(NC(=O)Nc2ccc3c(c2)C(=O)N([C@H](C)CO)C[C@H](C)[C@@H](CN(C)CC2CCCCC2)OCCCC[C@H](C)O3)cc1` gave C2C12 statin -189, PGC1a acetyl inh -6, ERAP1 inh 1 and S100A4 MyoIIA 8.
`COc1ccccc1S(=O)(=O)N(C)C[C@H]1OCc2ccccc2-c2c(n(C)c3ccccc23)C(=O)N([C@H](C)CO)C[C@@H]1C` gave PGC1a acetyl inh 19, ERAP1 inh -1 and S100A4 MyoIIA 0.
Screening O=C(Nc1ccc2c(c1)OCO2)c1ccc2nc[nH]c2c1 returned C2C12 statin 86*, Rtt109 HAT inh 6 and PGC1a acetyl inh -12.
For O=C(c1ccc([N+](=O)[O-])o1)N1CCN(c2nc3c(Cl)cccc3s2)CC1 the results were C2C12 statin inconclusive, Rtt109 HAT inh -14, ERAP1 inh 3 and S100A4 MyoIIA -4.
C[C@H](CO)N1C[C@H](C)[C@H](CN(C)S(=O)(=O)c2ccc(F)cc2)OCCCC[C@H](C)Oc2ccc(NS(C)(=O)=O)cc2C1=O was read as C2C12 statin 105*, PGC1a acetyl inh 4, ERAP1 inh -1 and S100A4 MyoIIA -24.
O=C(C1CC1)N1CCC(C(O)(c2ccccc2)c2ccccc2)CC1 was read as C2C12 statin 85*, Rtt109 HAT inh -12 and PGC1a acetyl inh -8.
Screening O=C(Cn1cnc2ccccc2c1=O)Nc1nc2ccccc2s1 returned Rtt109 HAT inh 5, PGC1a acetyl inh -13, ERAP1 inh 6 and S100A4 MyoIIA -7.
CC(C)NC(=O)Nc1ccc2c(c1)C(=O)N([C@@H](C)CO)C[C@@H](C)[C@@H](CN(C)CC1CC1)OCCCC[C@@H](C)O2 was read as C2C12 statin -26 and PGC1a acetyl inh -2.
For CC(C)CC#Cc1ccc2c(c1)O[C@@H](CN(C)Cc1ccccc1)[C@H](C)CN([C@@H](C)CO)S2(=O)=O the results were PGC1a acetyl inh 29.
Screening CC1CC(OCC(O)C[N+]2(C)CCOCC2)CC(C)(C)C1 (stereo not drawn) returned Rtt109 HAT inh -5, ERAP1 inh 109* and S100A4 MyoIIA 15.
Screening COc1ccc(CN2CC3(CN(C(=O)Cc4ccccc4)C3)c3c([nH]c4cc(OC)ccc34)[C@H]2CO)cc1 returned ERAP1 inh -4 and S100A4 MyoIIA 4.
Screening Cc1ccc(S(=O)(=O)Nc2ccc3c(c2)CC(=O)N([C@@H](C)CO)C[C@H](C)[C@@H](CN(C)Cc2ccc(-c4ccccc4)cc2)O3)cc1 returned C2C12 statin 129*, PGC1a acetyl inh -5, ERAP1 inh -2 and S100A4 MyoIIA 11.
Cc1ccc(S(=O)(=O)N(C)C[C@@H]2Oc3ccc(NS(=O)(=O)c4ccccc4)cc3C(=O)N([C@H](C)CO)C[C@@H]2C)cc1 was read as PGC1a acetyl inh -18, ERAP1 inh 1 and S100A4 MyoIIA 20.
Cn1cc([N+](=O)[O-])c(C(=O)Nc2ccn(Cc3c(F)c(F)cc(F)c3F)n2)n1 was read as C2C12 statin 144*, Rtt109 HAT inh 8 and PGC1a acetyl inh 13.
For COc1ccc(C(NC(=O)c2c(F)c(F)c(F)c(F)c2F)c2ccccc2)cc1 (stereo not drawn) the results were C2C12 statin -2, Rtt109 HAT inh 8, PGC1a acetyl inh 85*, ERAP1 inh -1 and S100A4 MyoIIA 14.
For CC(C)CC#Cc1cnc2c(c1)C(=O)N([C@H](C)CO)C[C@@H](C)[C@H](CN(C)Cc1ccccc1C(=O)O)O2 the results were C2C12 statin 5, PGC1a acetyl inh 0, ERAP1 inh -2 and S100A4 MyoIIA -5.
COc1cc2c(cc1OC)C(c1ccccc1)N(C(=O)CCl)CC2 (stereo not drawn) was read as C2C12 statin 168*, Rtt109 HAT inh 0 and PGC1a acetyl inh 8.
For O=S(c1ccccc1O)S(=O)c1ccccc1O (stereo not drawn) the results were C2C12 statin -2, Rtt109 HAT inh -21, PGC1a acetyl inh 2, ERAP1 inh 99* and S100A4 MyoIIA -7.
`CC(=O)C[C@H](O)CC(=O)[C@H]1OC(=O)CCCCC/C=C/Cc2ccccc21` gave C2C12 statin 9, Rtt109 HAT inh 6, PGC1a acetyl inh -4, ERAP1 inh -3 and S100A4 MyoIIA -4.
Screening COc1ccc(-n2sc3ccc(F)cc3c2=O)cc1 returned C2C12 statin -8, Rtt109 HAT inh 159*, PGC1a acetyl inh 2, ERAP1 inh 6 and S100A4 MyoIIA 3.
CC1CCc2sc(C(=O)Nc3nnc(SCc4ccc(F)cc4)s3)cc2C1 (stereo not drawn) was read as Rtt109 HAT inh -4 and PGC1a acetyl inh 94*.
For C[C@@H]1CCCCO[C@@H](CN(C)S(=O)(=O)c2ccc(F)cc2)[C@H](C)CN([C@@H](C)CO)C(=O)c2cc(NC(=O)C3CCCCC3)ccc2O1 the results were PGC1a acetyl inh -7, ERAP1 inh -3 and S100A4 MyoIIA 0.
`CCc1ccccc1NC(=O)CSc1nnc(CNC(=O)c2ccco2)n1C` gave C2C12 statin 5, Rtt109 HAT inh 12, ERAP1 inh 2 and S100A4 MyoIIA -4.
Screening COc1ccc(N2CCN(C(=O)COc3ccc4c(C)cc(=O)oc4c3C)CC2)cc1 returned C2C12 statin 107*, Rtt109 HAT inh -9, PGC1a acetyl inh 4, ERAP1 inh -3 and S100A4 MyoIIA -12.
C[C@@H]1CCCCO[C@H](CN(C)Cc2ccccc2)[C@@H](C)CN([C@@H](C)CO)C(=O)c2cc(NC(=O)Nc3ccccc3)ccc2O1 was read as PGC1a acetyl inh 1, ERAP1 inh 0 and S100A4 MyoIIA -9.
`Cc1c(C)c2ccc(O)c(CN3CCN(C)CC3)c2oc1=O` gave C2C12 statin 2, Rtt109 HAT inh 6, PGC1a acetyl inh 2, ERAP1 inh 31* and S100A4 MyoIIA 4.
For O=C(NC1CCCC1)C(c1ccc(F)cc1)N(C(=O)c1csnn1)c1ccccc1 (stereo not drawn) the results were C2C12 statin -13, Rtt109 HAT inh 52*, ERAP1 inh -3 and S100A4 MyoIIA -9.
Screening Nc1ncnc(NCc2ccccc2)c1[N+](=O)[O-] returned Rtt109 HAT inh 17, ERAP1 inh 2 and S100A4 MyoIIA -5.
For O=C(Nc1nc(-c2ccccn2)cs1)c1ccc([N+](=O)[O-])o1 the results were C2C12 statin 241*, Rtt109 HAT inh 2, PGC1a acetyl inh -11, ERAP1 inh 24 and S100A4 MyoIIA -6.
For CC(C)NC(=O)C1C(c2ccc(C(F)(F)F)cc2)=Nc2ccccc2N1C(=O)c1ccco1 (stereo not drawn) the results were ERAP1 inh 44* and S100A4 MyoIIA -6.
Screening CC(=O)Nc1ccc2c(c1)C(=O)N(c1ccc(C)cc1)C2=O returned C2C12 statin 77*, Rtt109 HAT inh 10 and PGC1a acetyl inh 20.
